An excerpt weighted towards active compounds, which were near 12% of everything screened.
ROMK primary = human ROMK K+ channel modulation, primary screen. B-score at 10 µM. Tet-inducible ROMK, thallium flux fluorescence; actives lie on both sides. P48048. actives 2% (n = 130,000);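 active = signal ratio slope over the read window, or its plate-corrected B-score, at least 3 SD from the plate mean, either direction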;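 note: B-score of the F/F0 ratio slope over 7 to 12 s after thallium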
Target sequence (P48048 whole entry, looked up): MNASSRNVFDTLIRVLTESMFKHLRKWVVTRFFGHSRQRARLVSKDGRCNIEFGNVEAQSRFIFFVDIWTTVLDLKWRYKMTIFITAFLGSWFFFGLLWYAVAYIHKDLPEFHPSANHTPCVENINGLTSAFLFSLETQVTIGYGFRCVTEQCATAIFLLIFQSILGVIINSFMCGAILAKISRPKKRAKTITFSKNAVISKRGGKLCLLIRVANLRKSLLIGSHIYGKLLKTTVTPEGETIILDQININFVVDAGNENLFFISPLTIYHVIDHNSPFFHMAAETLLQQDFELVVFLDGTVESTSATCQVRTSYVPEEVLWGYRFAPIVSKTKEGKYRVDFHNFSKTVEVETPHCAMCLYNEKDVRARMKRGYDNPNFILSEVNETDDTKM
Diaph act CS = activates diaphorase or chemically reduces, flagging diaphorase assay artifacts | Diaphorase/resazurin coupled assay, resorufin fluorescence, 16 min; active compounds read high; 1 = vehicle wells, 0 = NADH-free wells | AID 1229 | actives 0.005% (n = 190,000) | activation factor at 20 µM;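 active = diaphorase activity raised at least twofold by the compound at 20 µM; inactive = activation factor below 2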
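Assay system: bacterial diaphorase enzyme (C. kluyveri) / Input: enzyme 0.07 U/mL final / Medium: 50 mM HEPES pH 7.4 with 4.542 mM MgCl2, 0.005% Tween 20 / Doses: single compound dose of 20 µM, 1% DMSO final / Incubation: 16 min enzyme reaction, ambient temperature / Signal: fluorescence, excitation 544 nm and emission 590 nm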
WT yeast gro inh = growth inhibition of WT yeast, mitochondrial fusion screen. actives 2.1% (n = 190,000). mitochondrial fusion phenotypic screen, WT strain. inhibition, % at 10 µM; in the data active = inhibition above about 58%; tested in S. cerevisiae
Diaphorase inh = counter-screen for diaphorase-based assays: diaphorase inhibitors and chemical oxidizers | inhibition, % at 20 µM | actives 0.69% (n = 190,000) | diaphorase resazurin-to-resorufin fluorescence, NADH, 16 min; bacterial (C. kluyveri) enzyme, not human;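 active = primary screen inhibition at 20 µM above a set limit, cut at about 50% in these data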;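 note: plate controls were DMSO with full reaction for no effect and wells lacking NADH for full effect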
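System: Diaphorase enzyme from Clostridium kluyveri | Amount: Enzyme working solution with 0.14 U/mL diaphorase | Benchmarks: No-NADH positive control and DMSO neutral control | Signal: Fluorescence of resorufin formed from resazurin, Ex 544/Em 590 nm | Schedule: 16-min room-temperature incubation before reading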
L major viab = Leishmania major promastigote growth inhibition; inhibition, % at 10 µM; actives 9% (n = 200,000); Leishmania major promastigotes, resazurin fluorescence viability; AID 1063; in the data active = inhibition above about 50%;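 note: promastigotes grown with compound for 44 hours at 28 °C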
Cl transport mod = modulates chloride dependent transport by human KCC2 | Q9H2X9 | KCC2 cells, thallium flux FluoZin-2 fluorescence | B-score of Tl+ flux slope (higher = more flux/activation; lower = inhibition) at 10 µM | actives 2.2% (n = 190,000) | AID 1456;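 active = thallium flux slope and its plate-corrected score both differing from the plate sample mean at a set confidence after two filtering rounds, in either direction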;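 note: slope of fluorescence scaled to starting intensity during 10 to 20 s after thallium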
Active calls of the source: *; . = not tested or not shown.

SMILES	ROMK primary	Diaph act CS	WT yeast gro inh	Diaphorase inh	L major viab	Cl transport mod
CN(C)c1ccc(-c2n(C)c3ccccc3[n+]2C)cc1	-0.032	0.9	-0.5	11.9	99.9*	.
C=C(C(=O)O)C1CCC2(C)CCCC(C)(O)C2C1 (stereo not given)	.	.	.	.	.	0.514
Cc1nc(NC(=O)c2ccccc2)sc1-c1csc(Nc2ccc(Cl)cc2Cl)n1	.	0.8	10.3	16.6	53.9*	0.722
CC(C)(C)NC(=O)C(OC(=O)c1cccs1)c1ccc(F)cc1 (stereo not given)	1.61	0.9	-15.3	10.3	-2.3	1.83
CC(C)c1c(O)cc(-c2ccncc2)n(-c2ccc(Cl)cc2)c1=O	.	0.9	17.0	12.7	54.4*	-1.11
CC(=O)c1cccc(NC(=O)c2ccc(N(Cc3ccc(C)cc3)S(C)(=O)=O)cc2)c1	-1.2	0.9	22.9	13.7	53.2*	.
CC(=O)CCc1ccc(OCCCCN2CCC(Cc3ccccc3)CC2)cc1	-0.994	1.1	-18.2	-10.8	93.6*	-2.78
Clc1cccc(Oc2ncccn2)c1	0.262	0.9	3.2	12.1	50.3*	1.42
Brc1ccc(C2=Nn3c(nnc3-c3n[nH]c4c3CCC4)SC2)cc1	.	0.8	-4.8	21.6	59.2*	-0.635
COc1ccc(NS(=O)(=O)c2cccc(C(=O)N/N=C/c3cccs3)c2)cc1	.	1	-0.1	-2.1	52.8*	-0.089
Clc1ccc2nc(C3CCN(Cc4ccccc4)CC3)[nH]c2c1	.	0.9	-0.6	8.2	88.3*	-0.423
COc1cccc(Cn2cc(C(=O)NCCN(C)C)nn2)c1	.	.	-0.3	.	-3.5	1.07
CCOC(=O)N1CCN(CCC(=O)Nc2ccc(Br)cc2)CC1	0.411	0.9	-14.9	5.4	3.8	-2.4
Fc1ccccc1COc1ccccc1/C=N/Nc1nc(N2CCCC2)nc(N2CCCC2)n1	.	0.9	10.2	6.2	50.1*	0.125
Cc1cccc(N2CCN(C(=O)c3ccc(Cl)c(S(=O)(=O)NCc4ccco4)c3)CC2)c1C	.	0.6	74.2*	43.5	42.4	-0.408
O=C(C1CCN(S(=O)(=O)c2ccc3c(c2)OCCO3)CC1)N1CCc2ccccc21	0.109	0.8	9.8	18.0	-2.7	-0.039
CC(C)(C)c1ccc(C(=O)NC(=S)NCc2cccnc2)cc1	-1.25	1	53.4	-2.9	11.8	3.36
COc1ccccc1/C=C(\NC(=O)c1ccc(OC)c(OC)c1)C(=O)Nc1cccc([N+](=O)[O-])c1	-0.852	1	-4.3	0.0	9.9	0.614
Cc1cc(NC(=O)CSc2nnc(Cc3cccn3C)n2CCc2ccccc2)no1	.	0.8	-5.5	22.9	-3.1	-2.59
COc1ccc(Cl)cc1Nc1nc(-c2sc(NC(=O)c3ccccc3)nc2C)cs1	.	0.9	26.3	7.7	41.1	1.14
OC(CN1CCN(Cc2ccccc2)CC1)c1ccc(F)cc1 (stereo not given)	0.445	1	8.0	-3.8	95.9*	-0.125
NC(=O)C1=C[C@H](c2ccc(C(F)(F)F)cc2)C[C@H](OCc2ccc(CO)cc2)O1	.	0.8	-12.1	22.2	-4.1	0.965
COC(=O)c1cccc(Nc2cc(C)nc(-c3ccccc3O)n2)c1	-0.0957	0.8	13.5	17.3	67.0*	.
CC(C)(C)c1cc(CN(CCO)CCO)cc(C(C)(C)C)c1O	.	0.3	7.5	69.8*	-2.5	.
O=C1c2ccccc2C(=O)N1CC(=O)N1c2ccccc2CCc2ccccc21	0.4	0.7	8.6	25.6	-2.0	0.966
C[C@@]12CCC=C[C@H]1[C@H](c1ccc(F)c(/C=C/c3ccccc3)c1)N(Cc1ccccc1)C2=O	.	.	.	.	.	0.0999
Cn1c(-c2ccc(F)cc2)cnc1NCc1ccc(C#N)cc1	-0.854	0.8	6.7	19.3	91.8*	.
Cc1ccc(NC(=S)NC2CC3CCCC(C2)N3Cc2ccco2)cc1 (stereo not given)	-0.964	1.1	7.8	-10.7	90.5*	-1.13
Cc1ccc(NC(NC(=O)c2cccs2)C(Cl)(Cl)Cl)cc1C (stereo not given)	-0.146	0.7	37.5	27.6	25.2	-1.4
CCCCCCCCCC(=O)N/N=C(\C)c1cccnc1	-2.1	1	40.8	3.8	0.6	-0.0473
